How the values were obtained:
[1] = Metal-centered reduction potential E1/2 for Mn^IIIP/Mn^IIP redox couple; assay type: physicochemical
[2] = system: human epithelial colorectal adenocarcinoma Caco-2; test: WST-1-based cytotoxicity assay, Caco-2; assay type: cell-based; settings: read-out: IC50 values for MnPs in the absence of ascorbate; Caco-2, 96 h, WST-1, no ascorbate
[3] = system: four tumour cell lines (Caco-2, HCT116, 4T1 and Hela); test: WST-1-based cytotoxicity assay, statements across the four tumour cell lines; settings: for cytotoxicity relative to MnTnHex-2-PyP^5+ in the presence of ascorbate: slopes of curves in Figure 5; for effect of low levels on the cell: Figures 5 and 6; for toxicity of MnP in its own right: absence of ascorbate, 30 µM MnP, HCT116, 4T1, Hela
[4] = cited from earlier work; for SOD activity log kcat (O2^·−): cyt c assay, 0.05 M phosphate buffer, pH 7.8, 25 ± 1°C
SOD-deficient E. coli = settings: cited from earlier work; for efficacy in protecting SOD-deficient E. coli: ortho vs meta
[5] = cited from earlier work
[6] = plastic-backed silica-gel TLC plates, 1:1:8 = KNO3(sat):H2O:CH3CN; cited from earlier work
[7] = system: 4T1 mouse breast carcinoma cells; test: Clonogenic assay, 4T1; assay type: cell-based; settings: 4T1, ascorbate 1 mM or MnTnHex-2-PyP^5+ 15 and 30 µM alone, 24 h
[8] = system: HCT116 human colorectal carcinoma cells; test: Clonogenic assay, HCT116; assay type: cell-based; settings: HCT116, ascorbate 0.5 mM or MnTnHex-2-PyP^5+ 15 and 30 µM alone, 24 h
4T1 tumour cells = test: LCMS/MS analysis of MnTnHex-2-PyP^5+ levels in 4T1 cells; assay type: in vitro ADME, mouse
Outline: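 4T1 cells at 1,440,000 per plate in 10 mL DMEM (high glucose, 10% FBS), attached 24 h (~80% confluence), then given 0.5 or 1 mM ascorbate, 5, 15 or 30 µM porphyrin, or combinations, for 24 h. PBS-rinsed, RIPA-lysed on ice, sonicated, spun; lysate porphyrin by LC-MS/MS normalised to Bradford protein. Intracellular concentration calculated assuming 2.19 µL cell volume/mg protein.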

[9] = MnTnHex-2-PyP^5+ levels in tumour and muscle by LCMS/MS; assay type: in vivo, Balb/c mice
Outline: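 Female Balb/c mice (6–8 weeks, ~22 g) bearing subcutaneous flank 4T1 tumours (10^6 cells), treated from ~200 mm3 for 15 days with porphyrin 1 mg/kg twice daily sc, with or without sodium ascorbate 2 g/kg twice daily ip given 1 h later. Tumour and opposite-leg muscle homogenised, deproteinised with 1% acetic acid in methanol, dried, reconstituted; porphyrin by LC-MS/MS, µM in homogenate.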

[10] = n-octanol-water partition coefficient, log Pow; assay type: physicochemical
Caco-2 cells = test: Identification of species involved in cytotoxicity; assay type: cell-based, human
Outline: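 Caco-2 cells at 10,000/well in alpha-MEM with 10% FBS; after 24 h at 37°C, 5% CO2, exposed to 30 µM Mn porphyrin, 3.3 mM ascorbate or both, with or without 1,500 units/mL catalase or 5 mM mannitol, for 96 h. Cells PBS-washed, WST-1 added for 2 h at 37°C, A450/595 read, % viability versus no-drug cells after cell-free blank subtraction.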

[11] = Rate constant for the oxidation of Mn^IIP with oxygen; settings: estimated from Mn^IITM-4-PyP^4+ value and structure-activity relationship

CC[n+]1ccccc1-c1c2nc(c(-c3cccc[n+]3CC)c3ccc([n-]3)c(-c3cccc[n+]3CC)c3nc(c(-c4cccc[n+]4CC)c4ccc1[n-]4)C=C3)C=C2.[Mn+3] [MnTE-2-PyP^5+, Mn(III) meso-tetrakis(N-ethylpyridinium-2-yl)porphyrin]
E1/2 difference relative to MnTnHex-2-PyP^5+ (less positive / more negative) [1]: ~ 100 mV | IC50 [2]: 470 µM | cytotoxicity relative to MnTnHex-2-PyP^5+ in the presence of ascorbate ([3]; 4T1, Hela): more cytotoxic | cytotoxicity relative to MnTnHex-2-PyP^5+ in the presence of ascorbate ([3]; HCT116, Caco-2): equally | effect of low levels on the cell [3]: beneficial | fold more potent SOD mimic than meta MnTE-3-PyP^5+ [4]: 10 fold | SOD activity log kcat (O2^·−) [4]: 7.76 | efficacy in protecting SOD-deficient E. coli (SOD-deficient E. coli): equally efficacious

CC[n+]1cccc(-c2c3nc(c(-c4ccc[n+](CC)c4)c4ccc([n-]4)c(-c4ccc[n+](CC)c4)c4nc(c(-c5ccc[n+](CC)c5)c5ccc2[n-]5)C=C4)C=C3)c1.[Mn+3] [MnTE-3-PyP^5+, Mn(III) meso-tetrakis(N-ethylpyridinium-3-yl)porphyrin, reference compound]
fold more lipophilic than ortho MnTE-2-PyP^5+ [5]: 10 fold | fold more accumulation within E. coli cell than MnTE-2-PyP^5+ (SOD-deficient E. coli): 10 fold | efficacy in protecting SOD-deficient E. coli (SOD-deficient E. coli): equally efficacious

C[n+]1ccc(-c2c3nc(c(-c4cc[n+](C)cc4)c4ccc([n-]4)c(-c4cc[n+](C)cc4)c4nc(c(-c5cc[n+](C)cc5)c5ccc2[n-]5)C=C4)C=C3)cc1.[Mn+3] [MnTM-4-PyP^5+, Mn(III) meso-tetrakis(N-methylpyridinium-4-yl)porphyrin, reference compound]
SOD activity log kcat (O2^·−) [4]: 6.58 | Lipophilicity Rf [6]: 0.064

CCCCCC[n+]1ccccc1-c1c2nc(c(-c3cccc[n+]3CCCCCC)c3ccc([n-]3)c(-c3cccc[n+]3CCCCCC)c3nc(c(-c4cccc[n+]4CCCCCC)c4ccc1[n-]4)C=C3)C=C2.[Mn+3] [MnTnHex-2-PyP^5+, Mn(III) meso-tetrakis(N-n-hexylpyridinium-2-yl)porphyrin]
IC50 [2]: 170 µM | toxicity of MnP in its own right [3]: exerted toxicity | ability to produce colonies, single agent [7]: did not affect | ability to produce colonies, single agent [8]: did not affect | MnP concentration in the cells relative to the medium (4T1 tumour cells; 30 µM MnP in medium): ~ 4 times | more MnP found within cells with MnP/ascorbate compared to MnP alone (4T1 tumour cells; 4T1 cells, depending on concentrations of ascorbate and porphyrin): ≤ 29% | enhancement of MnP accumulation by ascorbate in muscle ([9]; MnP/ascorbate vs MnP treated mice, muscle): 54% | enhancement of MnP accumulation by ascorbate in tumour ([9]; MnP/ascorbate vs MnP treated mice, tumour): 33% | accumulation in tumour relative to muscle from the opposite leg ([9]; MnTnHex-2-PyP^5+ 1 mg/kg twice daily sc, tissue homogenates): higher accumulation in tumour | SOD activity log kcat (O2^·−) [4]: 7.48

CCCCCC[n+]1cccc(-c2c3nc(c(-c4ccc[n+](CCCCCC)c4)c4ccc([n-]4)c(-c4ccc[n+](CCCCCC)c4)c4nc(c(-c5ccc[n+](CCCCCC)c5)c5ccc2[n-]5)C=C4)C=C3)c1.[Mn+3] [MnTnHex-3-PyP^5+, Mn(III) meso-tetrakis(N-n-hexylpyridinium-3-yl)porphyrin]
E1/2 difference relative to MnTE-2-PyP^5+ (more negative) [1]: ~150 mV | E1/2 difference relative to MnTnHex-2-PyP^5+ (less positive / more negative) [1]: ~ 250 mV | fold more lipophilic than MnTnHex-2-PyP^5+ [10]: ~ 10 fold | IC50 [2]: 140 µM | toxicity of MnP in its own right [3]: not significantly toxic | effect of low levels on the cell [3]: beneficial | toxicity of MnP by itself to Caco-2 cells (Caco-2 cells; Caco-2, 30 µM MnP, no ascorbate, Figure 9): less toxic | effect of mannitol on cytotoxicity (Caco-2 cells; Caco-2, 5 mM mannitol, 4 days): blocked significantly | SOD activity log kcat (O2^·−) [4]: 6.64 | accumulation within E. coli cell relative to MnTnHex-2-PyP^5+ (SOD-deficient E. coli; absence of exogenous reductant): several-fold more

CC[n+]1ccccc1-c1c2nc(c(-c3cccc[n+]3CC)c3ccc([n-]3)c(-c3cccc[n+]3CC)c3nc(c(-c4cccc[n+]4CC)c4ccc1[n-]4)C=C3)C=C2.[Mn+2] [Mn^IITE-2-PyP^4+]
rate constant for the reaction with O2 [11]: 80000 M⁻¹ s⁻¹

From paper PMC3500602 (Free radical research, 2011)
